Experimental data: ChEMBL document CHEMBL4334439, “Discovery, Optimization, and Target Identification of Novel Potent Broad-Spectrum Antiviral Inhibitors” (J Med Chem, 2019)

Assays:
Hepatitis C virus [1] = test: Antiviral activity against GFP-fused HCV JFH-1 harboring K78E/E2-G451R/NS3-M260K/NS5A-T462I mutant infected in human Huh7.5.1 cells assessed as reduction in viral infection at 10 uM preincubated for 2 hrs followed by viral infection and measured after 48 hrs by epifluorescence microscopic analysis relative to control; format: functional, Hepacivirus hominis; parameters: scale not given: the % may be the effect or the level left
Outline: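 Primary screen at 10 μM. Huh7.5.1 cells were pretreated 2 h, then infected with GFP-HCV (MOI 1). GFP intensity was checked by fluorescence microscopy at 48 h. Hits needed over 50% fluorescence decay before dose-response retesting.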

Hepatitis C virus [2] = test: Antiviral activity against EGFP-fused HCV JFH-1 harboring K78E/E2-G451R/NS3-M260K/NS5A-T462I mutant infected in human Huh7.5.1 cells assessed as reduction in viral RNA level after 2 days by qRT-PCR analysis; format: functional, organism-based, Hepacivirus hominis; settings: JFH-1, Huh-7.5.1, 48 h
Outline: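 Huh7.5.1 cells at 1×10^4/well, grown overnight at 37 °C. HCVcc was mixed with serially diluted compound (top 30 or 6 μM), given alone or with the named drug, and added to the cells. Viral RNA was read by qRT-PCR after 2 days. EC50 is the concentration giving 50% RNA reduction.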

[3] = Selectivity index, ratio of CC50 for human Huh7.5.1 cells to EC50 for EGFP-fused HCV JFH-1 harboring K78E/E2-G451R/NS3-M260K/NS5A-T462I mutant infected in human Huh7.5.1 cells; format: toxicity, cell-based; settings: read-out: Ratio CC50/EC50
[4] = Cytotoxicity against human Huh7.5.1 cells assessed as decrease in cell viability after 48 hrs by WST1 assay; format: cell-based
Outline: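 Cells seeded at 1 × 10^4 per well and cultured overnight at 37 °C, then incubated 48 h with serially diluted compounds. Viability read with WST-1 reagent as absorbance at OD450/OD630.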

Hepatitis C virus [5] = test: Antiviral activity against HCV JFH-1 harboring K78E/E2-G451R/NS3-M260K/NS5A-T462I mutant infected in human Huh7.5.1 cells after 2 days by renilla luciferase reporter gene assay; format: functional, organism-based, Hepacivirus hominis; settings: JFH-1, Huh-7.5.1, 48 h
Outline: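 Renilla luciferase reporter HCVcc (hRluc inserted in NS5A, aa 399/400) came from electroporated Huh7.5.1 supernatant. Virus plus serially diluted compound (top 30 or 6 μM) was added to Huh7.5.1 cells (1×10^4/well) and luminescence read. EC50 is 50% luminescence reduction.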

[6] = Inhibition of C-terminal 6-His tagged recombinant human DHODH N-terminal domain delta29 mutant expressed in Escherichia coli BL21(DE3) using dihydroorotate as substrate measured every 30 secs for 6 mins by DCIP dye based assay
Outline: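 Enzyme purified by HisTrap then size exclusion. Reaction started with 500 μM dihydroorotate. DCIP decrease read at 600 nm. Inhibition = (1 − Vi/V0) × 100. IC50 from 8–9 concentrations in triplicate by sigmoidal fit.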

## Cc1c(-c2ccc(Cc3ccc(SC(F)(F)F)cc3)cc2)[nH]c2c(F)cccc2c1=O
Hepatitis C virus [1]
  Activity: >50%
Hepatitis C virus [2]
  EC50: 1.85 µM
[3]
  selectivity ratio: > 3
[4]
  CC50 at 48 h: > 5 µM

## Cc1c(-c2ccc(Cc3ccc(Cl)cc3)cc2)[nH]c2cccc(F)c2c1=O
Hepatitis C virus [1]
  Activity: >50%
Hepatitis C virus [2]
  EC50: 4.4 µM
[3]
  selectivity ratio: > 2
[4]
  CC50 at 48 h: > 10 µM

## Cc1c(-c2ccc(Oc3ccc(SC(F)(F)F)cc3)c(F)c2)[nH]c2cccc(F)c2c1=O
Hepatitis C virus [1]
  Activity: >50%
Hepatitis C virus [2]
  EC50: 0.36 µM
[3]
  selectivity ratio: > 27
[4]
  CC50 at 48 h: > 10 µM

## Cc1c(-c2ccc(COc3ccc(SC(F)(F)F)cc3)cc2)[nH]c2cccc(F)c2c1=O
Hepatitis C virus [1]
  Activity: >50%
Hepatitis C virus [2]
  EC50: 1.59 µM
[3]
  selectivity ratio: > 6
[4]
  CC50 at 48 h: > 10 µM

## Cc1c(-c2ccc(Cc3ccc(C(O)C(F)(F)F)cc3)cc2)[nH]c2cccc(F)c2c1=O (centres undefined)
Hepatitis C virus [1]
  Activity: >50%
Hepatitis C virus [2]
  EC50: 3.49 µM
[3]
  selectivity ratio: > 3
[4]
  CC50 at 48 h: > 10 µM

## Cc1c(-c2ccc(OCCCN3CCOCC3)cc2)[nH]c2cccc(F)c2c1=O
Hepatitis C virus [1]
  Activity: >50%
Hepatitis C virus [2]
  EC50: 28.1 µM
[3]
  selectivity ratio: > 4
[4]
  CC50 at 48 h: > 100 µM

## Cc1c(-c2ccc(Cc3ccc(N4CCCCC4)cc3)cc2)[nH]c2cccc(F)c2c1=O
Hepatitis C virus [1]
  Activity: >50%
Hepatitis C virus [2]
  EC50: 1.92 µM
[3]
  selectivity ratio: > 5
[4]
  CC50 at 48 h: > 10 µM

## Cc1c(-c2ccc(Oc3ccc(N4CCNCC4)cc3)c(F)c2)[nH]c2cccc(F)c2c1=O
Hepatitis C virus [1]
  Activity: >50%
Hepatitis C virus [2]
  EC50: 2.57 µM
[3]
  selectivity ratio: > 4
[4]
  CC50 at 48 h: > 10 µM

## Cc1c(-c2ccc(Cc3ccc(N4CCOCC4)cc3)cc2)[nH]c2cccc(F)c2c1=O
Hepatitis C virus [1]
  Activity: >50%
Hepatitis C virus [2]
  EC50: 3.65 µM
[3]
  selectivity ratio: > 3
[4]
  CC50 at 48 h: > 10 µM

## Cc1c(-c2ccc(Cc3ccc([S+]([O-])C(F)(F)F)cc3)cc2)[nH]c2cccc(F)c2c1=O (centres undefined)
Hepatitis C virus [1]
  Activity: >50%
Hepatitis C virus [2]
  EC50: 0.76 µM
[3]
  selectivity ratio: > 7
[4]
  CC50 at 48 h: > 5 µM

## CC(C)OC(=O)[C@H](C)N[P@](=O)(OC[C@H]1O[C@@H](n2ccc(=O)[nH]c2=O)[C@](C)(F)[C@@H]1O)Oc1ccccc1 [SOFOSBUVIR]
Hepatitis C virus [5]
  EC50: 0.17 µM

## Cc1c(-c2ccc(Cc3ccc(SC(F)(F)F)cc3)cc2)[nH]c2cc(F)ccc2c1=O
Hepatitis C virus [1]
  Activity: >50%
Hepatitis C virus [2]
  EC50: 0.97 µM
[3]
  selectivity ratio: > 5
[4]
  CC50 at 48 h: > 5 µM

## Cc1c(-c2ccc(Cc3ccc(SC(F)(F)F)cc3)cc2)[nH]c2ccc(F)cc2c1=O
Hepatitis C virus [1]
  Activity: >50%
Hepatitis C virus [2]
  EC50: 2.48 µM
[3]
  selectivity ratio: > 4
[4]
  CC50 at 48 h: > 10 µM

## Cc1c(-c2ccc(Cc3ccc(OCC(F)(F)F)cc3)cc2)[nH]c2cccc(F)c2c1=O
Hepatitis C virus [1]
  Activity: >50%
Hepatitis C virus [2]
  EC50: 0.84 µM
[3]
  selectivity ratio: > 6
[4]
  CC50 at 48 h: > 5 µM

## Cc1c(-c2ccc(Cc3ccc(C(C)(C)C)cc3)cc2)[nH]c2cccc(F)c2c1=O
Hepatitis C virus [1]
  Activity: >50%
Hepatitis C virus [2]
  EC50: 0.29 µM
[3]
  selectivity ratio: > 17
[4]
  CC50 at 48 h: > 5 µM

## Cc1c(-c2ccc(Cc3ccc(OC(F)(F)F)cc3)cc2)[nH]c2cccc(F)c2c1=O
Hepatitis C virus [1]
  Activity: >50%
Hepatitis C virus [2]
  EC50: 0.36 to 1.56 µM
[3]
  selectivity ratio: > 6
[4]
  CC50 at 48 h: > 10 µM

## Cc1c(-c2ccc(CNC(=O)c3ccc(SC(F)(F)F)cc3)cc2)[nH]c2cccc(F)c2c1=O
Hepatitis C virus [1]
  Activity: >50%
Hepatitis C virus [2]
  EC50: 11.1 µM
[3]
  selectivity ratio: > 5
[4]
  CC50 at 48 h: > 50 µM

## Cc1c(-c2ccc(Cc3ccc(SC(F)(F)F)cc3)cc2)[nH]c2cccc(F)c2c1=O
Hepatitis C virus [1]
  Activity: >50%
Hepatitis C virus [2]
  EC50: 0.36 to 1.56 µM
[3]
  selectivity ratio: > 27
[4]
  CC50 at 48 h: > 10 µM

## Cc1c(-c2ccc(Cc3ccc(OC(F)F)cc3)cc2)[nH]c2cccc(F)c2c1=O
Hepatitis C virus [1]
  Activity: >50%
Hepatitis C virus [2]
  EC50: 1.01 µM
[3]
  selectivity ratio: > 5
[4]
  CC50 at 48 h: > 5 µM

## Cc1c(-c2ccc(Cc3ccc(C(C)(O)C(F)(F)F)cc3)cc2)[nH]c2cccc(F)c2c1=O (centres undefined)
Hepatitis C virus [1]
  Activity: >50%
Hepatitis C virus [2]
  EC50: 0.11 µM
[3]
  selectivity ratio: > 23
[4]
  CC50 at 48 h: > 2.5 µM

## C#CCCC1(CCN(CC)c2ccc(Oc3ccc(-c4[nH]c5cccc(F)c5c(=O)c4C)cc3F)cc2)N=N1
Hepatitis C virus [1]
  Activity: >50%
[6]
  IC50: 0.25 µM
Hepatitis C virus [2]
  EC50: 0.008 µM

## C#CCCC1(CCN(CC)c2ccc(Oc3ccc(-c4nc5cccc(F)c5c(OC)c4C)cc3F)cc2)N=N1
Hepatitis C virus [1]
  Activity: >50%
[6]
  IC50: 1.03 µM
Hepatitis C virus [2]
  EC50: > 5 µM

## Cc1c(-c2ccc(Cc3ccc(S(=O)(=O)C(F)(F)F)cc3)cc2)[nH]c2cccc(F)c2c1=O
Hepatitis C virus [1]
  Activity: >50%
Hepatitis C virus [2]
  EC50: 1.76 µM
[3]
  selectivity ratio: > 2
[4]
  CC50 at 48 h: > 2.5 µM

## Cc1c(-c2ccc(-c3ccc(SC(F)(F)F)cc3)cc2)[nH]c2cccc(F)c2c1=O
Hepatitis C virus [1]
  Activity: >50%
Hepatitis C virus [2]
  EC50: 2.33 µM
[3]
  selectivity ratio: > 4
[4]
  CC50 at 48 h: > 10 µM

## CN=S(=O)(c1ccc(Cc2ccc(-c3[nH]c4cccc(F)c4c(=O)c3C)cc2)cc1)C(F)(F)F (centres undefined)
Hepatitis C virus [1]
  Activity: >50%
Hepatitis C virus [2]
  EC50: 5.39 µM
[3]
  selectivity ratio: > 2
[4]
  CC50 at 48 h: > 10 µM

## CCNc1ccc(Oc2ccc(-c3[nH]c4cccc(F)c4c(=O)c3C)cc2F)cc1
Hepatitis C virus [1]
  Activity: >50%
Hepatitis C virus [2]
  EC50: 0.17 µM
[3]
  selectivity ratio: > 58
[4]
  CC50 at 48 h: > 10 µM

## CCCN(CC)c1ccc(Oc2ccc(-c3[nH]c4cccc(F)c4c(=O)c3C)cc2F)cc1
Hepatitis C virus [1]
  Activity: >50%
Hepatitis C virus [2]
  EC50: 0.066 µM
[3]
  selectivity ratio: > 151
[4]
  CC50 at 48 h: > 10 µM

## Cc1c(-c2ccc(Oc3ccc(N4CCCCC4)cc3)c(F)c2)[nH]c2cccc(F)c2c1=O
Hepatitis C virus [1]
  Activity: >50%
Hepatitis C virus [2]
  EC50: 0.1 µM
[3]
  selectivity ratio: > 100
[4]
  CC50 at 48 h: > 10 µM

## Cc1c(-c2ccc(OCCN3CCCCC3)cc2)[nH]c2cccc(F)c2c1=O
Hepatitis C virus [1]
  Activity: >50%
Hepatitis C virus [2]
  EC50: 16.6 µM
[3]
  selectivity ratio: > 6
[4]
  CC50 at 48 h: > 100 µM

## CCN(C)c1ccc(Oc2ccc(-c3[nH]c4cccc(F)c4c(=O)c3C)cc2F)cc1
Hepatitis C virus [1]
  Activity: >50%
Hepatitis C virus [2]
  EC50: 0.24 µM
[3]
  selectivity ratio: > 42
[4]
  CC50 at 48 h: > 10 µM

## Cc1c(-c2ccc(Oc3ccc(N(C)C)cc3)c(F)c2)[nH]c2cccc(F)c2c1=O
Hepatitis C virus [1]
  Activity: >50%
Hepatitis C virus [2]
  EC50: 1.05 µM
[3]
  selectivity ratio: > 10
[4]
  CC50 at 48 h: > 10 µM

## CCN(CC)CCOc1ccc(-c2[nH]c3cccc(F)c3c(=O)c2C)cc1
Hepatitis C virus [1]
  Activity: >50%
Hepatitis C virus [2]
  EC50: 25.6 µM
[3]
  selectivity ratio: > 4
[4]
  CC50 at 48 h: > 100 µM

## Cc1c(-c2ccc(Cc3ccc(S(F)(F)(F)(F)F)cc3)cc2)[nH]c2cccc(F)c2c1=O
Hepatitis C virus [1]
  Activity: >50%
Hepatitis C virus [2]
  EC50: 0.73 µM
[3]
  selectivity ratio: > 7
[4]
  CC50 at 48 h: > 5 µM

## Cc1c(-c2ccc(Oc3ccc(N4CCCC4)cc3)c(F)c2)[nH]c2cccc(F)c2c1=O
Hepatitis C virus [1]
  Activity: >50%
Hepatitis C virus [2]
  EC50: 0.035 µM
[3]
  selectivity ratio: > 285
[4]
  CC50 at 48 h: > 10 µM

## Cc1c(-c2ccc(Cc3ccc(S(=N)(=O)C(F)(F)F)cc3)cc2)[nH]c2cccc(F)c2c1=O (centres undefined)
Hepatitis C virus [1]
  Activity: >50%
Hepatitis C virus [2]
  EC50: 1.42 µM
[3]
  selectivity ratio: > 7
[4]
  CC50 at 48 h: > 10 µM

## COc1ccc(Cc2ccc(-c3[nH]c4cccc(F)c4c(=O)c3C)cc2)cc1
Hepatitis C virus [1]
  Activity: >50%
Hepatitis C virus [2]
  EC50: 2.17 µM
[3]
  selectivity ratio: > 5
[4]
  CC50 at 48 h: > 10 µM
